Read-outs that look alike come from different tables or passages of the source.
What was measured:
[1] = system: Pf parasites; assay: Minimum inoculum resistance; type: cell-based, Plasmodium falciparum
Outline: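 Pf cultures were selected at constant pressure of 3 × IC50 in two groups. The lower-inoculum group used 24 wells. The higher group started at 2 × 10^7 parasites in triplicate, covering 2 × 10^7 to 6 × 10^7. Wells were monitored for day of recrudescence. MIR = total inoculum divided by the number of recrudescent wells. A DHODH inhibitor served as positive control. Resistant clones were whole-genome sequenced.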

[2] = system: Dd2; details: read-out: Dd2 IC50; cited from earlier work
[3] = system: TM90C2b; assay: 72 h [3H]hypoxanthine incorporation assay, TM90C2b; type: cell-based; details: Plasmodium falciparum
Outline: (§1)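 Asexual Pf strains were tested in a modified [3H]-hypoxanthine incorporation assay. Drug-resistant laboratory strains were compared with the drug-sensitive NF54 strain. IC50s came from linear interpolation.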

[4] = system: NF54; assay: 72 h [3H]hypoxanthine incorporation assay, NF54; type: cell-based; details: Plasmodium falciparum
Outline: as §1

[5] = system: 7G8; assay: 72 h [3H]hypoxanthine incorporation assay, 7G8; type: cell-based; details: Plasmodium falciparum
Outline: as §1

[6] = system: K1; assay: 72 h [3H]hypoxanthine incorporation assay, K1; type: cell-based; details: Plasmodium falciparum
Outline: as §1

[7] = system: Dd2; assay: 72 h [3H]hypoxanthine incorporation assay, Dd2; type: cell-based; details: Plasmodium falciparum
[8] = system: Cam3.I; assay: 72 h [3H]hypoxanthine incorporation assay, Cam3.I; type: cell-based; details: Plasmodium falciparum
Outline: as §1

SMILES	minimum inoculum resistance (MIR) ([1]; selection pressure 3 × IC50, parasites)	day of recrudescence ([1]; starting inoculum 2 × 10^5 parasites, 24 replicates)	day of recrudescence ([1]; starting inoculum 2 × 10^7 parasites, triplicate) [days]	IC50 [2] [µM]	IC50 [3] [µM]	IC50 [4] [µM]	IC50 [5] [µM]	IC50 [6] [µM]	IC50 [7] [µM]	IC50 [8] [µM]
Cc1cc(Nc2ccc(S(F)(F)(F)(F)F)cc2)n2nc(C(C)(F)F)nc2n1 [DSM265]	2 × 10^7	never recrudesced	25	–	–	–	–	–	–	–
O=C(NC1Cc2ccccc2C1)c1nccnc1NC(=O)N1CCCCC1 [N-(2,3-dihydro-1H-inden-2-yl)-3-(piperidine-1-carboxamido)pyrazine-2-carboxamide]	–	–	–	0.063	–	–	–	–	–	–
CCN(CC)CCCC(C)Nc1ccnc2cc(Cl)ccc12 (stereo not shown) [chloroquine]	–	–	–	–	0.135	0.008	0.079	0.202	0.157	0.18
C[C@H]1[C@H](OC(=O)CCC(=O)O)O[C@@H]2O[C@@]3(C)CC[C@H]4[C@H](C)CC[C@@H]1[C@@]24OO3 [artesunate]	–	–	–	–	0.005	0.004	0.002	0.002	0.006	0.011

— PMC8204304 (ACS Infectious Diseases, 2021)
